Assay results published in ChEMBL document CHEMBL1148218, “Structures of new beta-carboline-type alkaloids with antiallergic effects from Stellaria dichotoma(1,2)” (J Nat Prod, 2004).
Structures can show the parent of a compound that is named as a salt.

How the values were obtained:
RBL-2H3 [1] = experiment: Inhibition of beta-hexosaminidase in anti-DNP IgE sensitized rat RBL2H3 cells at 100 uM after 10 mins; type: functional; conditions: RBL-2H3, 10 min
Method in brief: (§1)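 IgE-sensitized RBL-2H3 cells (2 × 10^5/well) in Siraganian buffer with 5.6 mM glucose, 1 mM CaCl2, 0.1% BSA, 10 min at 37 °C; sample in DMSO (final 0.1%) added for 10 min, then DNP-BSA (final 10 μg/mL). After 10 min supernatant reacted with 1 mM p-nitrophenyl-N-acetyl-β-D-glucosaminide, pH 4.5, 37 °C, 1 h; stopped at pH 10, A405. Percent inhibition; IC50 determined graphically.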

RBL-2H3 [2] = experiment: Inhibition of beta-hexosaminidase in anti-DNP IgE sensitized rat RBL2H3 cells after 10 mins; type: functional, cell-based; conditions: RBL-2H3, 10 min; method in brief: as §1
RBL-2H3 [3] = experiment: Inhibition of anti-DNP IgE-induced TNFalpha production in rat RBL2H3 cells after 4 hrs by ELISA; type: functional, cell-based; conditions: RBL-2H3, 4 h
Method in brief: (§2)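 RBL-2H3 cells (2 × 10^5/well in MEM) sensitized with anti-DNP IgE, then stimulated with DNP-BSA antigen in presence of sample; TNF-α and IL-4 in medium measured 4 h later by rat ELISA. Percent inhibition calculated; IC50 read graphically.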

RBL-2H3 [4] = experiment: Inhibition of anti-DNP IgE-induced IL4 production in rat RBL2H3 cells after 4 hrs by ELISA; type: functional, cell-based; conditions: RBL-2H3, 4 h; method in brief: as §2
Mus musculus = experiment: Antiallergic activity in ddY mouse ear at 200 mg/kg, po by passive cutaneous anaphylaxis reaction; type: functional

SMILES | inhibition at 100 µM (RBL-2H3 [1]) [%] | also measured
CCCCOC(=O)c1cc2c([nH]c3ccccc32)c([C@@H](O)CO)n1 [DICHOTOMINE D] | 11.2 | –
COc1cc(C(=O)O)ccc1O [VANILLIC ACID] | 8.4 | –
O=Cc1ccc(CO)o1 [AES-103] | 3.4 | –
CCC(O)c1cc(OC)c2c(c1)OCO2 (configuration not stated) | 1.2 | –
COc1ccc(CCC(=O)O)cc1OC | 2.3 | –
CN1CCC(=C2c3ccccc3CC(=O)c3sccc32)CC1 [KETOTIFEN FUMARATE] | – | IC50 (RBL-2H3 [2]): 220 µM
O=Cc1ccc(CO)[nH]1 | 8.5 | –
COC(=O)c1cc2c([nH]c3ccccc32)c([C@@H](O)CO)n1 [DICHOTOMINE C] | 89.2 | IC50 (RBL-2H3 [2]): 62 µM; IC50 (RBL-2H3 [3]): 19 µM; IC50 (RBL-2H3 [4]): 15 µM
COc1cc(C(C)=O)ccc1O [APOCYNIN] | 2.3 | –
C[C@H](O)c1nc(C(=O)O)cc2c1[nH]c1ccccc12 [DICHOTOMINE A] | 5.9 | –
COc1ccc(/C=C/C(=O)Nc2ccccc2C(=O)O)cc1OC [TRANILAST] | – | inhibition in vivo at 200 mg/kg (Mus musculus): 72.4%; IC50 (RBL-2H3 [2]): 490 µM
COc1cc(C=O)ccc1O [VANILLIN] | 5.9 | –
O=C(O)c1cc2c([nH]c3ccccc32)c([C@@H](O)CO)n1 [DICHOTOMINE B] | 1.2 | –
